Calls of active or inactive are those of the source. The calls are words filed in the database; no cut-off is given here.
How the values were obtained:
HEK293 = experiment: Induction of cell proliferation of HEK293 cells assessed as proliferation rate at 100 uM measured up to 72 hrs by MTT assay; assay type: functional; details: Homo sapiens, HEK293, 72 h; read-out: Activity
PBL [1] = experiment: Immunostimulatory activity in human PBL assessed as increase in cell proliferation […] after 72 hrs by MTT assay relative to control; assay type: functional
Procedure, shortened: (§1)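 Ficoll-isolated human PBLs were plated at 2.5×10^6 cells/mL in RPMI-1640 at 37 °C, 5% CO2. After 3 h they were treated with 0, 10, 20, 50 or 100 µM compound in DMSO, with Con A at 1–20 µg/mL as reference mitogen. MTT was added at 72 h for 4 h, and formazan dissolved in DMSO was read at 570 nm. Proliferative index was taken as fold over untreated control, from three independent experiments.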

Cornea = experiment: Pro-angiogenic activity in rat cornea assessed as vascularization by measuring microvascular density at 20 ug after overnight incubation; assay type: functional
PBL [2] = experiment: Ex-vivo induction of IL-23 production in human PBL at 100 uM after 72 hrs by ELISA; assay type: functional, cell-based
Procedure, shortened: (§2)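 Human PBLs were isolated from heparinized venous blood of consenting volunteers aged 18–60 y on Ficoll-hypaque (1.077 g/mL). They were seeded at 5×10^5 cells/well in RPMI-1640, exposed to compound in DMSO, and held 72 h at 37 °C, 5% CO2. Supernatants were taken after centrifugation at 240 × g, and IL-2, IL-12 and IL-23 were measured by ELISA, in triplicate.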

PBL [3] = experiment: Ex-vivo induction of IL-12 production in human PBL at 100 uM after 72 hrs by ELISA; assay type: functional, cell-based; procedure, shortened: as §2
PBL [4] = experiment: Immunostimulatory activity in human PBL assessed as increase in cell proliferation after 72 hrs by MTT assay; assay type: functional, cell-based; procedure, shortened: as §1
Chorioallantoic membrane = experiment: Pro-angiogenic activity in chicken chorioallantoic membrane assessed as dense blood vessel formation by measuring microvascular density at 20 uM after 12 days; assay type: functional; details: Gallus gallus
PBL [5] = experiment: Ex-vivo induction of IL-2 production in human PBL at 100 uM after 72 hrs by ELISA (reference value: 328 pg/ml); assay type: functional; procedure, shortened: as §2
PBL [6] = experiment: Ex-vivo induction of IL-2 production in human PBL at 100 uM after 72 hrs by ELISA relative to control; assay type: functional; procedure, shortened: as §2
[7] = biological target: Prostaglandin G/H synthase 1 (Homo sapiens) (UniProt P23219); experiment: Inhibition of COX1 in human PBL after 72 hrs by colorimetric method; details: concentration not given here
Prostaglandin G/H synthase 1 (Homo sapiens), sequence (P23219 whole entry): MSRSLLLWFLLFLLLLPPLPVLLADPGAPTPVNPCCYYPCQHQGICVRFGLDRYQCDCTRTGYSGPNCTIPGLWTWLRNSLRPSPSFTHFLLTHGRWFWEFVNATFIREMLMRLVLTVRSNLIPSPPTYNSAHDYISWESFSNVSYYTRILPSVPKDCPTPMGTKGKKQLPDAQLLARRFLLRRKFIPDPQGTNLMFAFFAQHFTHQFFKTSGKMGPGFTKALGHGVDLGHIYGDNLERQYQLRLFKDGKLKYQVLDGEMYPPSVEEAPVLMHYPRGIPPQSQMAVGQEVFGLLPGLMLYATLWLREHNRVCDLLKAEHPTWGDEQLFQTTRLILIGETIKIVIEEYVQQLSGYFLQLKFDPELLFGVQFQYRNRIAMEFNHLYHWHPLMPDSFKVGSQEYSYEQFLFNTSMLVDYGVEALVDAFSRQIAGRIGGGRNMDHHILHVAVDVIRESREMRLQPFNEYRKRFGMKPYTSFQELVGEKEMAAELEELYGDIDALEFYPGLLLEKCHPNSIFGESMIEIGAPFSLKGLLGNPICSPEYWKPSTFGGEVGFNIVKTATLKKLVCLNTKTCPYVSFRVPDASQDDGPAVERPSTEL

[8] = Immunostimulatory activity in Swiss albino mouse splenocytes assessed as increase in proliferation at 100 uM after 72 hrs by MTT assay relative to ConA; assay type: functional, Splenocyte
Procedure, shortened: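 Splenocytes came from Swiss albino mice (23–25 g, 12 weeks). Erythrocytes were lysed in NH4Cl/KHCO3/EDTA buffer, pH 7.4. Cells were plated at 2.5×10^6 cells/mL in RPMI-1640 at 37 °C, 5% CO2, and compound (0–100 µM in DMSO) was added after 3 h. After 72 h, MTT was added for 4 h and formazan dissolved in DMSO was read at 570 nm. Con A (1–20 µg/mL) served as reference, and the index was expressed as fold over untreated control (1.0).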

With `O=C(O)c1cc(C(=O)C2C(c3cccc(Cl)c3)=NOC2c2ccc(O)cc2)ccc1O` (configuration not stated) the growth at 100 µM (HEK293) was 0% and the Activity (PBL [1]) was “inactive”.

For `COc1ccc(C2ON=C(c3ccc(Cl)cc3)C2C(=O)c2ccc(O)c(C(=O)O)c2)cc1` (configuration not stated), the growth at 100 µM (HEK293) was 11% and the Activity (PBL [1]) was “inactive”.

`COc1ccc(C2=NOC(c3ccccc3)C2C(=O)c2ccc(O)c(C(=O)O)c2)c(OC)c1` (configuration not stated) gave a growth at 100 µM (HEK293) of 0%.

With `O=C(O)c1cc(C(=O)C2C(c3ccc(Cl)cc3)=NOC2c2ccc(Br)cc2)ccc1O` (configuration not stated) the growth at 100 µM (HEK293) was 6% and the Activity (PBL [1]) was “inactive”.

`COc1ccc(C2=NOC(c3ccc(O)cc3)C2C(=O)c2ccc(O)c(C(=O)O)c2)cc1` (configuration not stated) gave a growth at 100 µM (HEK293) of 8%.

For `COc1ccc(C2ON=C(c3cccc(Cl)c3)C2C(=O)c2ccc(O)c(C(=O)O)c2)cc1` (configuration not stated), the growth at 100 µM (HEK293) was 9% and the Activity (PBL [1]) was “inactive”.

For `COc1ccc(C2=NOC(c3cccc(Cl)c3)C2C(=O)c2ccc(O)c(C(=O)O)c2)cc1` (configuration not stated), the Activity (Cornea) was “Active”, the Activity (PBL [2]) was “inactive” and the Activity (PBL [3]) was “inactive”. The Activity (PBL [4]) was “Dose-dependent effect”, the growth at 100 µM (HEK293) was 73% and the Activity (Chorioallantoic membrane) was “Active”. The “fold change (FC)” value (PBL [1]) was 1.25, the Activity (PBL [5]) was 1460 pg/mL and the “fold change (FC)” value (PBL [6]) was 4. The inhibition [7] was 39% and the “fold change (FC)” value [8] was 1.2.

For `O=C(O)c1cc(C(=O)C2C(c3ccc(Cl)cc3)=NOC2c2ccc(Cl)cc2)ccc1O` (configuration not stated), the growth at 100 µM (HEK293) was 9% and the Activity (PBL [1]) was “inactive”.

With `O=C(O)c1cc(C(=O)C2C(c3cccc(Cl)c3)=NOC2c2cccc(Cl)c2)ccc1O` (configuration not stated) the growth at 100 µM (HEK293) was 42% and the Activity (PBL [1]) was “Active”.

In the case of `O=C(O)c1cc(C(=O)C2C(c3cccc(Cl)c3)=NOC2c2ccc(Br)cc2)ccc1O` (configuration not stated), the growth at 100 µM (HEK293) is reported as 12% and the Activity (PBL [1]) is reported as “inactive”.

Reference: ChEMBL document CHEMBL3779851, “Synthesis and biological evaluation of salicylic acid conjugated isoxazoline analogues on immune cell proliferation and angiogenesis” (2016)
